Experiments:
[1] = test system: PC-3; assay: Growth inhibition of human PC-3 cells measured after 48 hrs by sulforhodamine B assay; format: functional
Outline: (§1)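 Panel of 39 human cancer cell lines tested at the Japanese Foundation for Cancer Research. Five concentrations per compound, spanning 10⁻¹¹–10⁻⁷ M, 10⁻¹⁰–10⁻⁶ M or 10⁻⁸–10⁻⁴ M, were used to build dose-response curves. GI₅₀ is the concentration giving 50% growth inhibition relative to control.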

[2] = test system: RXF 631; assay: Growth inhibition of human RXF 631 cells measured after 48 hrs by sulforhodamine B assay; format: functional; outline: as §1
[3] = test system: KM12; assay: Growth inhibition of human KM12 cells measured after 48 hrs by sulforhodamine B assay; format: functional; outline: as §1
[4] = test system: SNB-75; assay: Growth inhibition of human SNB-75 cells measured after 48 hrs by sulforhodamine B assay; format: functional; outline: as §1
[5] = Growth inhibition of human BSY1 cells measured after 48 hrs by sulforhodamine B assay; format: functional; details: BSY-1; outline: as §1
[6] = molecular target: Histone deacetylase 1 (Homo sapiens, UniProt Q13547); assay: Inhibition of human HDAC1 expressed in 293T cells using Ac-KGLGK(Ac)-MCA as substrate incubated for 30 mins in presence of 0.1 mM DTT by fluorescence plate reader assay; design: species or system HEK293T
[7] = test system: SNB-78; assay: Growth inhibition of human SNB-78 cells measured after 48 hrs by sulforhodamine B assay; format: functional; outline: as §1
[8] = test system: MKN-1; assay: Growth inhibition of human MKN-1 cells measured after 48 hrs by sulforhodamine B assay; format: functional; outline: as §1
[9] = test system: MDA-MB-231; assay: Growth inhibition of human MDA-MB-231 cells measured after 48 hrs by sulforhodamine B assay; format: functional; outline: as §1
[10] = test system: OVCAR-3; assay: Growth inhibition of human OVCAR-3 cells measured after 48 hrs by sulforhodamine B assay; format: functional; outline: as §1
[11] = test system: NCI-H522; assay: Growth inhibition of human NCI-H522 cells measured after 48 hrs by sulforhodamine B assay; format: functional; outline: as §1
[12] = test system: NCI-H460; assay: Growth inhibition of human NCI-H460 cells measured after 48 hrs by sulforhodamine B assay; format: functional; outline: as §1
[13] = test system: MKN-45; assay: Growth inhibition of human MKN-45 cells measured after 48 hrs by sulforhodamine B assay; format: functional; outline: as §1
[14] = Growth inhibition of human HBC4 cells measured after 48 hrs by sulforhodamine B assay; format: functional; outline: as §1
[15] = Selectivity index, ratio of IC50 for mouse HDAC6 expressed in 293T cells to IC50 for human HDAC1 expressed in 293T cells using Ac-KGLGK(Ac)-MCA as substrate incubated for 30 mins in presence of 0.1 mM DTT by fluorescence plate reader assay; details: 0.5 h
Outline: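 Ratio of HDAC6 IC₅₀ to HDAC1 IC₅₀, taken as selectivity for class I HDAC1 over class II HDAC6. Both enzyme assays were run in the presence of 0.1 mM DTT.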

[16] = test system: A549; assay: Growth inhibition of human A549 cells measured after 48 hrs by sulforhodamine B assay; format: functional; outline: as §1
[17] = test system: OVCAR-4; assay: Growth inhibition of human OVCAR-4 cells measured after 48 hrs by sulforhodamine B assay; format: functional; outline: as §1
[18] = test system: SF-295; assay: Growth inhibition of human SF-295 cells measured after 48 hrs by sulforhodamine B assay; format: functional; outline: as §1
[19] = test system: LOX IMVI; assay: Growth inhibition of human LOX IMVI cells measured after 48 hrs by sulforhodamine B assay; format: functional; outline: as §1
[20] = test system: NCI-H226; assay: Growth inhibition of human NCI-H226 cells measured after 48 hrs by sulforhodamine B assay; format: functional; outline: as §1
[21] = test system: SF-539; assay: Growth inhibition of human SF-539 cells measured after 48 hrs by sulforhodamine B assay; format: functional; outline: as §1
[22] = test system: OVCAR-8; assay: Growth inhibition of human OVCAR-8 cells measured after 48 hrs by sulforhodamine B assay; format: functional; outline: as §1
[23] = molecular target: T1, Protein deacetylase HDAC6 (Mus musculus, UniProt Q9Z2V5); assay: Inhibition of mouse HDAC6 expressed in 293T cells using Ac-KGLGK(Ac)-MCA as substrate incubated for 30 mins in presence of 0.1 mM DTT by fluorescence plate reader assay; design: species or system HEK293T
T1 sequence (Q9Z2V5 whole entry): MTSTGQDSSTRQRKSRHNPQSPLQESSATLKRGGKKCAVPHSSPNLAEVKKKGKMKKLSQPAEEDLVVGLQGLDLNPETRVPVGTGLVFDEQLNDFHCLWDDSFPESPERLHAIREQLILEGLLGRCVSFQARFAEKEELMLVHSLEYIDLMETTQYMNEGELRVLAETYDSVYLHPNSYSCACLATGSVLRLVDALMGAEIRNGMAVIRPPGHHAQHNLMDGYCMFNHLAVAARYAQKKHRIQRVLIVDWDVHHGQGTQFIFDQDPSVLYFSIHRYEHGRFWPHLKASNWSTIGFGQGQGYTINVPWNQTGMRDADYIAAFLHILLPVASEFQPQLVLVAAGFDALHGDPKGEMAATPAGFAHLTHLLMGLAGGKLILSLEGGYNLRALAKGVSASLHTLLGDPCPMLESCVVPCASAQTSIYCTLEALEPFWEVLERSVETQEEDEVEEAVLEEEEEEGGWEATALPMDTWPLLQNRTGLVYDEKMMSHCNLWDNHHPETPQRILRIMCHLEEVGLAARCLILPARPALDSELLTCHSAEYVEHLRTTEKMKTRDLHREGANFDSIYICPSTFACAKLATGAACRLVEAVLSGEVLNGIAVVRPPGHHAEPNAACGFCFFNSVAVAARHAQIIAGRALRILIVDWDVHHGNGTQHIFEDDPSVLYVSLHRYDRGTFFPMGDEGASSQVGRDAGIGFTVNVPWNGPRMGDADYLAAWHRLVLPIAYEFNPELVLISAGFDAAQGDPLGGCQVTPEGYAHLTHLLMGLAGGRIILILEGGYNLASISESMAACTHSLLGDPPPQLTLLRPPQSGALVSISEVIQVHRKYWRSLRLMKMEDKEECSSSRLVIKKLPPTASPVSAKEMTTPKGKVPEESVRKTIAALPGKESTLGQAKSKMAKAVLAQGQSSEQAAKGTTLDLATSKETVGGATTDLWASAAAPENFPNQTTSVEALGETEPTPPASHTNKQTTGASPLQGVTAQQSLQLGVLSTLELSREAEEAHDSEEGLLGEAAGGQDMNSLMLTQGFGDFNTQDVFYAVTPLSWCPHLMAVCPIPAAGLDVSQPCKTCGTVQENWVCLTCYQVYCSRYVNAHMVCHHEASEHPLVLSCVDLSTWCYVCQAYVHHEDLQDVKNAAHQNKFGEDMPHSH
Outline: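 HDAC enzyme assay run in the presence of 0.1 mM dithiothreitol (DTT); IC₅₀ determined.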

[24] = test system: HT-29; assay: Growth inhibition of human HT-29 cells measured after 48 hrs by sulforhodamine B assay; format: functional; outline: as §1
[25] = test system: HCC 2998; assay: Growth inhibition of human HCC 2998 cells measured after 48 hrs by sulforhodamine B assay; format: functional; outline: as §1
[26] = test system: MKN-7; assay: Growth inhibition of human MKN-7 cells measured after 48 hrs by sulforhodamine B assay; format: functional; outline: as §1
[27] = test system: SF-268; assay: Growth inhibition of human SF-268 cells measured after 48 hrs by sulforhodamine B assay; format: functional; outline: as §1
[28] = test system: DU-145; assay: Growth inhibition of human DU-145 cells measured after 48 hrs by sulforhodamine B assay; format: functional; outline: as §1
[29] = test system: OVCAR-5; assay: Growth inhibition of human OVCAR-5 cells measured after 48 hrs by sulforhodamine B assay; format: functional; outline: as §1
[30] = test system: MKN-28; assay: Growth inhibition of human MKN-28 cells measured after 48 hrs by sulforhodamine B assay; format: functional; outline: as §1
[31] = test system: HCT-15; assay: Growth inhibition of human HCT-15 cells measured after 48 hrs by sulforhodamine B assay; format: functional; outline: as §1
[32] = test system: HCT-116; assay: Growth inhibition of human HCT-116 cells measured after 48 hrs by sulforhodamine B assay; format: functional; outline: as §1
[33] = test system: DMS-114; assay: Growth inhibition of human DMS-114 cells measured after 48 hrs by sulforhodamine B assay; format: functional; outline: as §1
[34] = test system: MCF7; assay: Growth inhibition of human MCF7 cells measured after 48 hrs by sulforhodamine B assay; format: functional; outline: as §1
[35] = test system: DMS-273; assay: Growth inhibition of human DMS-273 cells measured after 48 hrs by sulforhodamine B assay; format: functional; outline: as §1
[36] = Growth inhibition of human HBC5 cells measured after 48 hrs by sulforhodamine B assay; format: functional; outline: as §1
[37] = test system: St-4; assay: Growth inhibition of human St-4 cells measured after 48 hrs by sulforhodamine B assay; format: functional; outline: as §1
[38] = test system: U-251; assay: Growth inhibition of human U-251 cells measured after 48 hrs by sulforhodamine B assay; format: functional; outline: as §1
[39] = test system: SK-OV-3; assay: Growth inhibition of human SK-OV-3 cells measured after 48 hrs by sulforhodamine B assay; format: functional; outline: as §1
[40] = test system: MKN-74; assay: Growth inhibition of human MKN-74 cells measured after 48 hrs by sulforhodamine B assay; format: functional; outline: as §1
[41] = test system: ACHN; assay: Growth inhibition of human ACHN cells measured after 48 hrs by sulforhodamine B assay; format: functional; outline: as §1
[42] = test system: NCI-H23; assay: Growth inhibition of human NCI-H23 cells measured after 48 hrs by sulforhodamine B assay; format: functional; outline: as §1

Chain of Histone deacetylase 1 (Q13547 whole entry): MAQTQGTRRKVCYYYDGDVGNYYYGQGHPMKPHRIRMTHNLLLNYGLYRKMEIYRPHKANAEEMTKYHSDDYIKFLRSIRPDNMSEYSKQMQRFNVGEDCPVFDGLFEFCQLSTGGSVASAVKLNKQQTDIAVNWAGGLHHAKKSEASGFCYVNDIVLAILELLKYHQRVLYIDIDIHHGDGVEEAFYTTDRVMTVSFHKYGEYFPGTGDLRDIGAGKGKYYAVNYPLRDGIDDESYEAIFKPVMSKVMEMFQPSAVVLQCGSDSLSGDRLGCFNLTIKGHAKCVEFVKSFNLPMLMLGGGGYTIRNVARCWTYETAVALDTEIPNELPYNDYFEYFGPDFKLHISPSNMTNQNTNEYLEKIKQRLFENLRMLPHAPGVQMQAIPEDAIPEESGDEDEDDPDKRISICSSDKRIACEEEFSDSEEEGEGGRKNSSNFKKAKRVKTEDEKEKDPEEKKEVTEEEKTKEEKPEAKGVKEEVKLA

- GI50 [1]: 170 nM
- IC50 [6]: 4.7 nM
- GI50 [8]: 73 nM
- GI50 [9]: 53 nM
- GI50 [10]: 64 nM
- GI50 [11]: 10 nM
- GI50 [12]: 56 nM
- GI50 [13]: 1900 nM
- GI50 [16]: 52 nM
- GI50 [17]: 270 nM
- GI50 [20]: 410 nM
- GI50 [22]: 54 nM
- IC50 [23]: 859 nM
- GI50 [24]: 42 nM
- GI50 [25]: 32 nM
- GI50 [26]: 380 nM
- GI50 [28]: 39 nM
- GI50 [29]: 49 nM
- GI50 [30]: 1400 nM
- GI50 [31]: 20000 nM
- GI50 [32]: 26 nM
- GI50 [34]: 190 nM
- GI50 [38]: 120 nM
- GI50 [39]: 63 nM
- GI50 [40]: 100 nM
- GI50 [41]: 460 nM
- GI50 [42]: 130 nM
Compound: C/C=C1\NC(=O)[C@H]2CSSCC/C=C/[C@H](CC(=O)N[C@H](C(C)C)C(=O)N2)OC(=O)CNC1=O
- GI50 [2]: 230 nM
- GI50 [3]: 45 nM
- GI50 [4]: 10 nM
- GI50 [5]: 200 nM
- GI50 [7]: 10 nM
- GI50 [14]: 170 nM
- Ratio IC50 [15]: 182
- GI50 [18]: 280 nM
- GI50 [19]: 25 nM
- GI50 [21]: 10 nM
- GI50 [27]: 110 nM
- GI50 [33]: 43 nM
- GI50 [35]: 230 nM
- GI50 [36]: 630 nM
- GI50 [37]: 1100 nM

From ChEMBL document CHEMBL4715745, “Synthesis and biological evaluation of novel FK228 analogues as potential isoform selective HDAC inhibitors” (Eur J Med Chem, 2016)
